High-throughput results (PubChem BioAssay)
ADAM10 inh: human ADAM10 inhibitors, primary screen, biochemical, QFRET, HTS | Disintegrin and metalloproteinase domain-containing protein 10 (Homo sapiens), O14672 | recombinant ADAM10, EDANS/DABCYL FRET peptide cleavage, 3 h | inhibition, % at 7 µM | hit rate 0.62% among 370,000 | AID 720582, 2013;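 active = inhibition above a per-campaign cutoff equal to the mean of compounds falling between control-based bounds plus 3 SD, cut at about 20% in these data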;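 note: 0% = DMSO wells while the 100% control is not disclosed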
PLCg1 inh: PLC-gamma1 enzyme inhibitors, primary screen, biochemical, fluorescence, purified enzyme; 1-phosphatidylinositol 4,5-bisphosphate phosphodiesterase gamma-1 (Homo sapiens), P19174; AID 720700, 2013; inhibition, % at 12.2 µM; fluorogenic substrate; hit rate 0.84% among 370,000
DDE Tn7 FP inh: inhibitors of Tn7 peptide binding to fibrin DD(E), primary screen, biochemical, fluorescence polarization, human fibrin, Tn7 probe; AID 720508, 2013; Fibrinogen beta chain (Homo sapiens), P02675; hit rate 0.13% among 370,000; FP displacement of FITC-Tn7 peptide from fibrin DD(E); 0% = median of compound wells per plate; inhibition, % at 8.3 µM;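 active = inhibition above the mean of compounds falling within the control limits plus 3 SD of them, cut at about 14% in these data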;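 note: 0% = plate median of compound wells and 100% = 10 µM Aha-Tn7 peptide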
Target sequence (P02675 whole entry, looked up): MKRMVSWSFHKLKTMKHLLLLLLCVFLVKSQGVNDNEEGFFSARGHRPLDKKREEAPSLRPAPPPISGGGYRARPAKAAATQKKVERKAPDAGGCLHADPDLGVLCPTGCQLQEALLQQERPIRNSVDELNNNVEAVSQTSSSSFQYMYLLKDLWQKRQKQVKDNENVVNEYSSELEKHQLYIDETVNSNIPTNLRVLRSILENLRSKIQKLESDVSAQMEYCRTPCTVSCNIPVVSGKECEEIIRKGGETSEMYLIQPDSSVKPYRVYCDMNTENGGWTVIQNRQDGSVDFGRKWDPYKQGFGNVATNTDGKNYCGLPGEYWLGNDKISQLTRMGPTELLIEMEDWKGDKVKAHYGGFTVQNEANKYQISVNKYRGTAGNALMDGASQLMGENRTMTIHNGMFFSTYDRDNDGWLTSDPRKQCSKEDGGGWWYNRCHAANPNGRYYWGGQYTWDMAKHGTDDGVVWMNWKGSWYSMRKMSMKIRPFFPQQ
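Assay system: human fibrin DD(E) protein / Input: 2 µM fibrin DD(E) / Benchmarks: high control of 10 µM Aha-Tn7 peptide / Measured by: fluorescence polarization of the labelled Tn7 tracer / Medium: Tris buffer with calcium and detergent, pH 7.8 / Timing: 10 min compound pre-incubation, 3 h probe incubation at room temperature / Repeats: one replicate per compound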
ADAM17 inh: ADAM17 inhibitors, primary screen, biochemical, QFRET; Disintegrin and metalloproteinase domain-containing protein 17 (Homo sapiens), P78536; recombinant ADAM17, EDANS/DABCYL FRET peptide cleavage; inhibition, % at 6.95 µM; hit rate 0.83% among 370,000; AID 720648, 2013;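 active = inhibition above the mean of compounds lying between control limits plus 3 SD, set per campaign, cut at about 8.5% in these data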;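 note: 0% = DMSO-only wells as the low control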
PLCb3 inh: human PLC-beta3 inhibitors, primary screen, biochemical, fluorescence; inhibition, % at 12.2 µM; AID 720704, 2013; Purified PLC-beta3, fluorogenic substrate; hit rate 0.18% among 370,000; in the data active = inhibition above about 11%;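 note: 0% = median of compound wells on plate and 100% = full blocker control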
DDE Tn6 FP inh: inhibitors of Tn6 peptide binding to fibrin DD(E), primary screen, biochemical, fluorescence polarization, human fibrin, Tn6 probe. Fibrinogen beta chain (Homo sapiens), P02675. Fibrin DD(E) TRITC-Tn6 fluorescence polarization displacement. inhibition, % at 8.3 µM. hit rate 0.21% among 370,000. AID 720509, 2013;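 active = inhibition above a per-campaign cutoff: mean of compounds within control limits plus 3 SD, cut at about 15% in these data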;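 note: 0% = median of all compound wells on the plate and 100% = blocking peptide control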
ADAM10 ctr: ADAM10 inhibitors, counter-screen for ADAM17 exosite inhibitor project, biochemical, FRET, human ADAM10. shares compounds with ADAM17 inh. recombinant ADAM10, EDANS/DABCYL FRET peptide cleavage, 3 h. inhibition, % at 6.95 µM. hit rate 47% among 2,900. AID 743256, 2014;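 active = mean inhibition over the triplicate runs exceeds the activity threshold set in the earlier primary screen, cut at about 20% in these data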;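 note: 0% = DMSO wells and 100% = marimastat wells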
ADAM17 confirm: ADAM17 inhibitors, hit retest, confirmation, biochemical, QFRET peptide cleavage. hit rate 65% among 2,900. AID 743257, 2014. recombinant ADAM17, EDANS/DABCYL QFRET peptide cleavage. shares compounds with ADAM17 inh. inhibition, % at 6.95 µM;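 active = mean inhibition across replicates above the hit cutoff set in the primary screen, cut at about 8.5% in these data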;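 note: 0% = DMSO wells and 100% = marimastat wells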
PLCgamma1 ctr: PLC-gamma1 enzyme inhibitors, counter-screen for PLC-beta3 inhibitor project, biochemical, fluorescence | shares compounds with PLCg1 inh | purified PLC-gamma1, fluorogenic substrate | inhibition, % at 12.3 µM | hit rate 3.1% among 3,300
PLCb3 confirm: PLC-beta3 inhibitor confirmation, biochemical, fluorescence, purified enzyme; inhibition, % at 12.3 µM; shares compounds with PLCg1 inh; AID 743261, 2014; hit rate 1% among 3,300; fluorogenic substrate fluorescence; in the data active = inhibition above about 11%
* = called active by the depositor; / = not tested or not shown. An excerpt weighted towards active compounds, which were near 2.3% of everything screened. Cut-off read from the data, not from the text of the source, unless noted: active = inhibition above about 9.5%; inactive = the rest.

SMILES	ADAM10 inh	PLCg1 inh	DDE Tn7 FP inh	ADAM17 inh	PLCb3 inh	DDE Tn6 FP inh	ADAM10 ctr	ADAM17 confirm	PLCgamma1 ctr	PLCb3 confirm
FC(F)(F)c1ccccc1NC(=S)Nc1ccccc1	-3	11*	2	-6	-5	-11	/	/	-3	-2
COc1ccc(CN(C)C(=O)c2cc(-c3ccccc3)nc3ccc(C)cc23)c(OC)c1	14	8	3	12*	2	-9	3	5	/	/
CC(C)n1nnnc1C1(C)CCCCC(=O)N1Cc1cccc(C(F)(F)F)c1 (centres undefined)	4	2	-5	2	4	9	/	/	/	/
COc1cc(C)c(C)cc1S(=O)(=O)N1CCN(Cc2ccc3c(c2)OCO3)CC1	8	10*	6	8.8*	11*	-1	23*	9.3*	-4	-1
CC(C)C[C@@H]1COc2cccc(F)c2S(=O)(=O)N1C	3	0	-7	2	2	0	/	/	/	/
COc1cc(C(O)c2nc(-c3cccc(F)c3)cs2)ccc1F (centres undefined)	1	-1	6	1	-4	3	/	/	/	/
COc1ccc(C(=O)/C=C(\Nc2ccc(Br)c(C)c2)c2ccc(OC)cc2OC)c(OC)c1	2	-8	0	1	-10	2	/	/	/	/
O=C(Nc1ccccc1)C1C2CCC3C(CCC21)C3(Cl)Cl (centres undefined)	13	11*	8	8.8*	8	4	13	9.6*	0	-1
COc1ccc(NS(=O)(=O)c2cccc(C(=O)NNC(=O)CNC(=O)c3ccccc3)c2)cc1	9	7	-6	3	1	0	/	/	/	/
CN(C)c1ccc(/C=N/NC(N)=S)cc1[N+](=O)[O-]	2	16*	-4	10*	1	-8	28*	15*	7	8
CC1CC(C)CN(C(=O)COC(=O)COc2ccccc2C#N)C1 (centres undefined)	4	13*	-2	9.7*	1	9	22*	11*	-6	-2
COCCNC(=O)C(=O)c1c(-c2ccccc2)[nH]c2ccccc12	3	1	0	-4	0	-6	/	/	/	/
c1ccc(Cc2cnc(N3CCN(Cc4ccc5c(c4)OCCO5)CC3)nc2)cc1	5	9.8*	-2	11*	4	3	3	4	-5	-6
COc1ccc(S[C@]2(C(=O)N3CCN(C(C)=O)CC3)CC(=O)N(C(=O)CCc3ccccc3)[C@@H]2c2ccc(OC)cc2)cc1	19	11*	-6	16*	-1	6	24*	13*	1	-1
COC(=O)c1cccc(N2C(=O)C[C@](Sc3ccc(OC)cc3)(C(=O)N3CCOCC3)[C@H]2c2ccc(OC)cc2)c1	18	15*	5	14*	6	-2	17	9	-5	0
C=CC[C@@H](Cc1ccc(F)cc1)C(=O)OC[C@@H]1CCCN1C(=O)[C@H](CC=C)CC(=O)N(CCO)Cc1ccccc1	19	10*	0	10*	8	8	6	7	-9	-4
Cn1cc(-c2nnnn2-c2ccccc2)c(=O)c2ccccc21	2	5	4	5	12*	-3	/	/	-21	0
C[C@H]1[C@H](c2ccccc2)OC(O)([C@H](Cc2ccccc2)NC(=O)OC(C)(C)C)CN1C (some centres undefined)	-2	2	-5	-6	-22	-3	/	/	/	/
Cc1cccc(C)c1NC(=O)CNC(=O)Cc1c[nH]c2ccccc12	2	2	2	-4	-3	-4	/	/	/	/
C=CCC[C@@H](Cc1ccc(F)cc1)C(=O)OC[C@@H](NC(=O)[C@@H](CC=C)CC(=O)N[C@H](CO)Cc1ccccc1)C(C)(C)C	18	11*	1	9.6*	8	-5	35*	18*	-4	4
Cc1ccc(NC(=O)C2CCCN(S(=O)(=O)c3ccc4c(c3)oc(=O)n4C)C2)nc1 (centres undefined)	10	9.8*	-2	2	5	0	/	/	-5	-2
O=C(NCc1ccccc1)c1onc(CSc2ccc(Cl)cc2)c1C(=O)NCc1ccccc1	2	3	-6	1	3	-5	/	/	/	/
Cc1ccc(N(C)S(=O)(=O)c2cccc(C(=O)N3CCN(Cc4ccccc4)CC3)c2)cc1	16	11*	-5	9.3*	-4	4	12	6	2	2
COc1ccc(NC(=O)c2cc(-c3sc(NC(=O)c4ccccc4)nc3C)n(Cc3ccccc3)n2)cc1	-43	-9	-4	-1	-10	-2	/	/	/	/
CCCCCCCOC(=O)C1=C(C)Nc2ncnn2C1c1cccs1 (centres undefined)	1	2	6	0	2	5	/	/	/	/
COc1ccc(C(=O)N2CCCC(c3cc(C(=O)NCc4ccc(F)cc4)no3)C2)cc1 (centres undefined)	6	9.7*	-5	8.8*	6	-2	-6	-2	-7	-1
